The structures appear in SMILES notation. Activity calls are given as the source filed them. The calls are words filed in the database; no cut-off is given here.

What all share (type): functional
One assay relates to A549. Kind of assay: Growth inhibition of human A549 cells at 20 uM after 72 hrs by alamar blue assay. Conditions: for inhibition of growth at 20 µM: A549, 72 h, read-out: GI. The essentials: (§1)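 Single-concentration screen at 20 μM with 72 h exposure across a panel of cancer lines: lung A549, pancreatic AsPC1, colon HT29, breast MDA-MB-231, prostate PC3, ovarian SKOV3 and bone U2OS. Growth inhibition read after 72 h.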

The test system of the next assay is ASPC1. As to the kind of experiment: Growth inhibition of human AsPC1 cells at 20 uM after 72 hrs by alamar blue assay. Particulars: for inhibition of growth at 20 µM: ASPC1, 72 h, read-out: GI. Summed up:
as §1
In general terms: Alamar Blue is a resazurin reagent that responds to reducing activity.

The test system of another assay is HT-29. As to the kind of experiment: Growth inhibition of human HT-29 cells at 20 uM after 72 hrs by alamar blue assay. Particulars: for inhibition of growth at 20 µM: HT-29, 72 h, read-out: GI. Summed up:
as §1

Another assay deals with MDA-MB-231. As to the kind of experiment: Growth inhibition of human MDA-MB-231 cells at 20 uM after 72 hrs by alamar blue assay. Conditions: for inhibition of growth at 20 µM: MDA-MB-231, 72 h, read-out: GI. The essentials:
as §1

In another assay the test system is PC-3. As to the kind of experiment: Growth inhibition of human PC3 cells at 20 uM after 72 hrs by alamar blue assay. Conditions: for inhibition of growth at 20 µM: PC-3, 72 h, read-out: GI. Summed up: as §1
For the next assay, the system named is SK-OV-3. As to the kind of experiment: Growth inhibition of human SKOV3 cells at 20 uM after 72 hrs by alamar blue assay. Conditions: for inhibition of growth at 20 µM: SK-OV-3, 72 h, read-out: GI. Summed up:
as §1

The next assay has as its system U2OS. Kind of assay: Growth inhibition of human U2OS cells at 20 uM after 72 hrs by alamar blue assay. Conditions: for inhibition of growth at 20 µM: read-out: GI. Summed up:
as §1

In the case of `O=[N+]([O-])c1ccc(NC(=S)Nc2ccc3nc(-c4ccco4)c(-c4ccco4)nc3c2)cc1`, the inhibition of growth at 20 µM with A549 was found to be 19.2%; in the assay on HT-29 it was 42%; in the assay on MDA-MB-231, 9%; in the assay on PC-3, 43.4%; with U2OS, 32.2%. Besides, the “growth inhibition (GI)” value in the assay on ASPC1 and with SK-OV-3 was “inactive” in each case.
As for `CC(=O)Nc1ccc2nc(-c3cccs3)c(-c3cccs3)nc2c1`, the “growth inhibition (GI)” value with A549, in the assay with ASPC1, with HT-29, with MDA-MB-231, in the assay with PC-3 and with SK-OV-3 was “inactive” each time. Besides, the “growth inhibition (GI)” value with U2OS is “inactive”.
As for `O=C(Nc1ccccc1)Nc1ccc2nc(-c3ccccc3)c(-c3ccccc3)nc2c1`, the “growth inhibition (GI)” value with A549, with ASPC1, in the assay with HT-29, in the assay on MDA-MB-231, in the assay on PC-3 and in the assay with SK-OV-3 was “inactive” throughout. The “growth inhibition (GI)” value in the assay on U2OS was “inactive”.
For `Cc1nc2ccc(NC(=O)N3CCCC3)cc2nc1C`, the “growth inhibition (GI)” value with A549, in the assay with ASPC1, in the assay on HT-29, with MDA-MB-231, in the assay with PC-3 and in the assay on SK-OV-3 was “inactive” throughout. The “growth inhibition (GI)” value in the assay with U2OS is “inactive”.
In the case of `S=C(Nc1ccccc1)Nc1ccc2nc(-c3cccs3)c(-c3cccs3)nc2c1`, the “growth inhibition (GI)” value with A549, in the assay with ASPC1, with HT-29, in the assay on MDA-MB-231, with PC-3 and with SK-OV-3 was “inactive” in each case. For the same compound, the “growth inhibition (GI)” value in the assay on U2OS was “inactive”.
As for `O=[N+]([O-])c1ccc(NC(=S)Nc2ccc3nc(-c4cccs4)c(-c4cccs4)nc3c2)cc1`, the “growth inhibition (GI)” value in the assay on A549, with ASPC1 and with SK-OV-3 was “inactive” throughout. For the same compound, the inhibition of growth at 20 µM in the assay with HT-29 is 23.9%; with MDA-MB-231 it was 53.3%; with PC-3, 19.5%; in the assay with U2OS, 50.6%.
Turning to `Cc1ccc(S(=O)(=O)c2c(N)ccc3nc(C)c(C)nc23)cc1`, the “growth inhibition (GI)” value in the assay on A549, with ASPC1, in the assay with HT-29, in the assay on MDA-MB-231, in the assay with PC-3 and with SK-OV-3 was “inactive” throughout. Besides, the “growth inhibition (GI)” value with U2OS is “inactive”.
On to `O=C(Nc1ccc2nc(-c3ccccc3)c(-c3ccccc3)nc2c1)N1CCCC1`, for which the inhibition of growth at 20 µM in the assay on A549 turned out to be 11%; in the assay with ASPC1, 29.4%; with MDA-MB-231, 16.7%; in the assay on PC-3 it was 56.9%; in the assay with SK-OV-3, 18.5%; with U2OS, 54.2%. Also, the “growth inhibition (GI)” value with HT-29 was “inactive”.
`Cc1nc2ccc(NC(=O)NN3CCC(Cc4ccccc4)CC3)cc2nc1C`: the inhibition of growth at 20 µM in the assay with A549 was determined as 40.3%; in the assay on HT-29, 16.3%; with MDA-MB-231 it was 12.4%; in the assay with PC-3, 30.6%; in the assay on SK-OV-3, 8.9%; with U2OS it was 33.5%. In addition, in the assay with ASPC1, the “growth inhibition (GI)” value was “inactive”.
On to `Cc1ccc(S(=O)(=O)Nc2ccc3nc(-c4ccccc4)c(-c4ccccc4)nc3c2)cc1`, for which the “growth inhibition (GI)” value in the assay with A549, with ASPC1, in the assay on HT-29, with MDA-MB-231, in the assay on PC-3 and in the assay with SK-OV-3 was “inactive” in each case. The “growth inhibition (GI)” value in the assay on U2OS was “inactive”.
As for `CC(=O)Nc1ccc2nc(C)c(C)nc2c1`, the inhibition of growth at 20 µM with A549 is 23.4%; in the assay with ASPC1, 26.2%; with HT-29 it was 31.7%; in the assay with MDA-MB-231 it was 25.7%; with PC-3, 21.8%; with SK-OV-3 it was 4%. The inhibition of growth at 20 µM in the assay on U2OS turned out to be 31.4%.
In the case of `S=C(Nc1ccccc1)Nc1ccc2nc(-c3ccccc3)c(-c3ccccc3)nc2c1`, the “growth inhibition (GI)” value in the assay with A549, in the assay on ASPC1, in the assay on HT-29, in the assay with MDA-MB-231, in the assay on PC-3 and with SK-OV-3 was “inactive” throughout. The “growth inhibition (GI)” value in the assay on U2OS is “inactive”.
Turning to `O=C(Nc1ccccc1)Nc1ccc2nc(-c3ccco3)c(-c3ccco3)nc2c1`, the inhibition of growth at 20 µM in the assay on A549 turned out to be 54.6%; in the assay on ASPC1 it was 9.6%; in the assay on HT-29, 52.1%; in the assay with MDA-MB-231 it was 31.3%; in the assay with PC-3 it was 70.6%; in the assay with SK-OV-3, 24.7%. Also, in the assay on U2OS, the inhibition of growth at 20 µM is 59.6%.
`S=C(Nc1ccccc1)Nc1ccc2nc(-c3ccco3)c(-c3ccco3)nc2c1`: the inhibition of growth at 20 µM worked out at 18% in the assay on A549; 26.1% in the assay with HT-29; 19.1% in the assay on MDA-MB-231; 56.8% in the assay with PC-3; 21.4% in the assay with U2OS. The “growth inhibition (GI)” value in the assay on ASPC1 and in the assay with SK-OV-3 was “inactive” each time.
Regarding `CC(=O)Nc1ccc2nc(-c3ccco3)c(-c3ccco3)nc2c1`, the inhibition of growth at 20 µM in the assay on A549 was determined as 57.8%; with HT-29, 7.6%; in the assay with MDA-MB-231 it was 20.3%; in the assay on PC-3 it was 57.7%; with SK-OV-3 it was 9%. Further, the “growth inhibition (GI)” value with ASPC1 and with U2OS was “inactive” throughout.
In the case of `Cc1nc2ccc(NC(=O)N3CCCCC3)cc2nc1C`, the “growth inhibition (GI)” value in the assay on A549, in the assay with ASPC1, with HT-29, with MDA-MB-231, in the assay with PC-3 and in the assay with SK-OV-3 was “inactive” in each case. For the same compound, in the assay on U2OS, the “growth inhibition (GI)” value is “inactive”.
With `CC(=O)Nc1ccc2nc(-c3ccccc3)c(-c3ccccc3)nc2c1`, the “growth inhibition (GI)” value in the assay with A549, in the assay with ASPC1, in the assay with HT-29, in the assay with MDA-MB-231, with PC-3 and in the assay on SK-OV-3 was “inactive” each time. The “growth inhibition (GI)” value in the assay with U2OS is “inactive”.

The values above are taken from ChEMBL document CHEMBL1759840, “2,3-Substituted quinoxalin-6-amine analogs as antiproliferatives: a structure-activity relationship study” (2011).
